Results: PMC4858174 (Innate immunity, 2015)
No end group written: not given here.

Experiments:
C3a receptor [1] = assay: C3a-induced Ca2+ mobilization, LAD2 cells; type: cell-based, human
Outline: (§1)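 LAD2 cells, kept in StemPro-34 with 100 ng/ml hSCF, were loaded with indo-1 AM (1 μM) for 30 min at room temperature. They were washed and resuspended in HEPES-buffered saline at 0.2 × 10^6 cells per run. E. coli LPS (serotype R515) was given as a 2 min pre-incubation or premixed with the peptide, followed by C3a. Fluorescence was read at excitation 355 nm and emission 410 nm. Traces are representative of three experiments.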

C3a receptor [2] = assay: C3a-induced degranulation, LAD2 cells; type: cell-based, human; conditions: LPS 1 and 10 μg/ml, C3a 10 nM, three experiments
Outline: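 LAD2 cells (5 × 10^3 per well) in HEPES buffer with 0.1% BSA were pre-treated with buffer or E. coli LPS, then stimulated. Percent β-hexosaminidase release was taken against unstimulated cells lysed in 0.1% Triton X-100. Mean ± SEM, three experiments; two-way ANOVA with Bonferroni.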

[3] = test system: untransfected RBL-2H3 cells, which do not express MrgX2; conditions: no MrgX2; cited from earlier work
macrophages = conditions: cited from earlier work
[4] = test system: LAD2 cells endogenously expressing MrgX2; assay: Degranulation; type: cell-based, human; conditions: for effect of E. coli-LPS on HDP-induced mast cell degranulation (summary): Discussion summary
[5] = test system: LAD2 cells endogenously expressing MrgX2; assay: Ca2+ mobilization, LAD2 cells; type: cell-based, human; conditions: for effect of E. coli-LPS on HDP-induced Ca2+ mobilization (summary): Discussion summary
Outline: as §1

[6] = test system: untransfected RBL-2H3 cells, which do not express MrgX2; conditions: no MrgX2; cited from earlier work; remark: listed apart in the source

Substance	effect of mixture of E. coli-LPS and hBD3 on C3a-induced Ca2+ mobilization (C3a receptor [1]; LPS 1 μg/ml + hBD3 100 nM, then C3a 10 nM)	effect of E. coli-LPS on C3a-induced Ca2+ response (C3a receptor [1]; LPS 1 μg/ml preincubated, C3a 10 nM)	effect of E. coli-LPS on C3a-induced Ca2+ response (LL-37 experiment) (C3a receptor [1]; LPS 10 μg/ml, pre-incubated or mixed with LL-37 1 μM, C3a 10 nM)	effect of E. coli-LPS on C3a-induced degranulation (C3a receptor [2])	degranulation in untransfected RBL-2H3 cells, earlier work [3]	inhibition of LPS-induced cytokine generation in macrophages, hBD3 (macrophages)	effect of E. coli-LPS on HDP-induced mast cell degranulation (summary) [4]	effect of E. coli-LPS on hBD3-induced degranulation ([4]; LAD2, LPS 1 and 10 μg/ml, hBD3 100 nM, mean ± SEM of three experiments)	effect of E. coli-LPS on HDP-induced Ca2+ mobilization (summary) [5]	effect of premixed E. coli-LPS on hBD3-induced Ca2+ response ([5]; LAD2, LPS 1 μg/ml premixed with hBD3 100 nM)	effect of E. coli-LPS preincubation on hBD3-induced Ca2+ response ([5]; LAD2, LPS 1 μg/ml, 2 min preincubation, hBD3 100 nM)	intracellular Ca2+ response in LAD2 cells ([5]; hBD3 100 nM, not back to basal level even after 5 min)	Ca2+ mobilization in untransfected RBL-2H3 cells, earlier work [6]	effect of E. coli-LPS on LL-37-induced degranulation ([4]; LAD2, LPS 10 μg/ml, LL-37 1 μM, three experiments)	effect of E. coli-LPS on LL-37-induced Ca2+ mobilization ([5]; LAD2, LPS 10 μg/ml, 2 min pre-incubation or added simultaneously, LL-37 1 μM)
C3a: anaphylatoxin C3a; native complement C3a from Complement Technology	not affected	no effect	no effect on the response to C3a	did not inhibit the response to C3a	–	–	–	–	–	–	–	–	–	–	–
Human β-defensin3 (GIINTLQKYYCRVRGGRCAVLSCLPKEEQIGKCSTRGRKCCRRKK; not fully specified; ends and bridges not checked; UniProt P81534 23-67, looked up) [hBD3]	–	–	–	–	unresponsive	inhibit LPS-induced cytokine generation in macrophages	almost complete inhibition	substantial inhibition	almost complete inhibition	to the same extent as the 2 min pre-incubation protocol	complete inhibition	sustained intracellular Ca^2+ response	unresponsive	–	–
LL-37: human cathelicidin, host defense peptide	–	–	–	–	unresponsive	–	almost complete inhibition	–	almost complete inhibition	–	–	–	unresponsive	blocked	ablated
